Reference: ChEMBL document CHEMBL4406825, “Design, synthesis and preliminary bioactivity evaluations of 8-hydroxyquinoline derivatives as matrix metalloproteinase (MMP) inhibitors” (Eur J Med Chem, 2019)
The source made the active and inactive calls. The calls are words filed in the database; no cut-off is given here.

How the values were obtained:
[1] = biological target: T1, Matrix metalloproteinase-9 (Homo sapiens, UniProt P14780); test: Inhibition of recombinant human MMP9 at 50 uM using thiopeptide as substrate preincubated for 30 mins followed by substrate addition and measured every min for 20 mins by colorimetric assay relative to control
T1 sequence (P14780 whole entry): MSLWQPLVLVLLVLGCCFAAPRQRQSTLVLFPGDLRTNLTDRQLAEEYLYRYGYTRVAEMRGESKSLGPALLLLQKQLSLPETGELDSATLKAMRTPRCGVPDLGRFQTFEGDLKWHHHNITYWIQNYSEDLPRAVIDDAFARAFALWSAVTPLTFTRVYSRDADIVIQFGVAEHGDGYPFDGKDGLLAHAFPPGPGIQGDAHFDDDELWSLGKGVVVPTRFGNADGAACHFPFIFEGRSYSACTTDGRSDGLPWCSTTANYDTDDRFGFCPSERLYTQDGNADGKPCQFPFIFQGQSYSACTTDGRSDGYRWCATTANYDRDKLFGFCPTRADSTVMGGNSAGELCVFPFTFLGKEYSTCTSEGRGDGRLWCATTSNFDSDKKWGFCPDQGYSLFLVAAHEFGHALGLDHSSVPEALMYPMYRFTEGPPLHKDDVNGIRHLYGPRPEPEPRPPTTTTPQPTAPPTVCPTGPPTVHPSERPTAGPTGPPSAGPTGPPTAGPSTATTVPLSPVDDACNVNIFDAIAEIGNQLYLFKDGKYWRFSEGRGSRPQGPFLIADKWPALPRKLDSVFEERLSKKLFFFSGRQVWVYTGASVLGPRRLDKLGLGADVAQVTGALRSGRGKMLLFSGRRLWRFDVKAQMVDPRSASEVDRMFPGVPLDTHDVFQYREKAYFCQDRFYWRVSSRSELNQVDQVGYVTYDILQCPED

[2] = biological target: T1, Matrix metalloproteinase-9; test: Inhibition of recombinant human MMP9 at 10 uM using thiopeptide as substrate preincubated for 30 mins followed by substrate addition and measured every min for 20 mins by colorimetric assay relative to control
Method in brief: (§1)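 Colorimetric kit assay: human recombinant enzyme plus inhibitor in assay buffer for 30 min at 37 °C, then chromogenic MMP substrate added; A412 recorded each minute over 20 min. Enzyme-free blanks and inhibitor-free controls included.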

[3] = biological target: T1, Matrix metalloproteinase-9; test: Inhibition of recombinant human MMP9 at 25 uM using thiopeptide as substrate preincubated for 30 mins followed by substrate addition and measured every min for 20 mins by colorimetric assay relative to control
[4] = biological target: MMP-2/MMP-9 (Homo sapiens) (UniProt P08253+P14780); test: Selectivity ratio of IC50 for inhibition of recombinant human MMP9 to IC50 for inhibition of recombinant human MMP2
[5] = biological target: T2, 72 kDa type IV collagenase (Homo sapiens, UniProt P08253); test: Inhibition of recombinant human MMP2 at 10 uM using thiopeptide as substrate preincubated for 30 mins followed by substrate addition and measured every min for 20 mins by colorimetric assay relative to control; method in brief: as §1
Target sequence in this assay (P08253 110-660 limits assumed): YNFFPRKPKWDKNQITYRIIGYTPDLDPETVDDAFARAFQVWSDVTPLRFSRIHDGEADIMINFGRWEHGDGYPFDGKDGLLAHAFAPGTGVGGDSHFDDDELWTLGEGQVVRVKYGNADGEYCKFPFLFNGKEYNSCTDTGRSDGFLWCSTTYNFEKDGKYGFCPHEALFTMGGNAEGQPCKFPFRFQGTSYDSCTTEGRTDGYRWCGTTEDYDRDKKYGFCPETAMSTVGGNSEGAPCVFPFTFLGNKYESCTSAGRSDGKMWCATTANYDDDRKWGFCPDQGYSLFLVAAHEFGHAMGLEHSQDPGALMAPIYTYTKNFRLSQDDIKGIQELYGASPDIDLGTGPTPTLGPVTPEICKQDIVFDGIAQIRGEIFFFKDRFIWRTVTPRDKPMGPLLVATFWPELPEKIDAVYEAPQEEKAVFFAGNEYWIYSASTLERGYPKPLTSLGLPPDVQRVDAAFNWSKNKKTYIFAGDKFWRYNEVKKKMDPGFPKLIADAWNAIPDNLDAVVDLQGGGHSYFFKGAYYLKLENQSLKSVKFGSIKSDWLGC

[6] = biological target: T1, Matrix metalloproteinase-9; test: Inhibition of recombinant human MMP9 using thiopeptide as substrate preincubated for 30 mins followed by substrate addition and measured every min for 20 mins by colorimetric assay
[7] = biological target: T2, 72 kDa type IV collagenase; test: Inhibition of recombinant human MMP2 using thiopeptide as substrate preincubated for 30 mins followed by substrate addition and measured every mins for 20 min by colorimetric assay
Target sequence in this assay (P08253 whole entry): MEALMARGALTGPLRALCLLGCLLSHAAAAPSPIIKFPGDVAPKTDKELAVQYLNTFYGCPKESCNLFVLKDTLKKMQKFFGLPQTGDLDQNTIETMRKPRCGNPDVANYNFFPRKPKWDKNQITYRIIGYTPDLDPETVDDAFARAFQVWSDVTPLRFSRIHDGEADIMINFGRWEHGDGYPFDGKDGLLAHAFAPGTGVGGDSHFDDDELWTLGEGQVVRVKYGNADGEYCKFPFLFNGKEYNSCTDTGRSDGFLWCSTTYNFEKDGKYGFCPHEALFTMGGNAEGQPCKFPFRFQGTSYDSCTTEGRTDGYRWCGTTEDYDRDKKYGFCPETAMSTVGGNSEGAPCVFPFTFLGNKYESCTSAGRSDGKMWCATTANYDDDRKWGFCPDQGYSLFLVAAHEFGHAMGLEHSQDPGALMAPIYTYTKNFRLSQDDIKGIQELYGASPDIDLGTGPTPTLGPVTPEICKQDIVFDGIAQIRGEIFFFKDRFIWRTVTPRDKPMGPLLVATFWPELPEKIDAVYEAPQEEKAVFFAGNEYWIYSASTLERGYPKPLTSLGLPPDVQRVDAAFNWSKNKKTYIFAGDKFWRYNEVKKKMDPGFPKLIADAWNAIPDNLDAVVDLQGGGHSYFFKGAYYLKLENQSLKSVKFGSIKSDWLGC

A549 [8] = test: Inhibition of cell invasion in human A549 cells incubated for 24 hrs by crystal violet staining based matrigel migration assay; format: functional
Method in brief: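 As the migration setup but membrane precoated with matrigel (1:10 diluted) for 2 h at 37°C: A549 pretreated 24 h at 1, 5, 10 µM, 30,000 cells in serum-free medium above, 10% FBS below, 24 h, then fixing, 0.1% crystal violet staining and counting. Three repeats, mean ± SEM.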

A549 [9] = test: Induction of apoptosis in human A549 cells assessed as early apoptotic cells at 1 uM incubated for 48 hrs by annexin V FITC and propidium iodide based flow cytometry (reference value: 2.15 %); format: functional
Method in brief: (§2)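 A549 cells (1×10^5 cells/mL) treated 48 h at 0, 1, 5 or 10 µM; harvested, washed in cold PBS, resuspended in binding buffer with annexin V-FITC and PI, 15 min at room temperature in the dark, then analysed by flow cytometry.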

A549 [10] = test: Induction of apoptosis in human A549 cells assessed as viable cells at 1 uM incubated for 48 hrs by annexin V FITC and propidium iodide based flow cytometry (reference value: 94.7 %); format: functional; conditions: A549, 48 h, read-out: Activity; method in brief: as §2
A549 [11] = test: Induction of apoptosis in human A549 cells assessed as early apoptotic cells at 5 uM incubated for 48 hrs by annexin V FITC and propidium iodide based flow cytometry (reference value: 2.15 %); format: functional; method in brief: as §2
A549 [12] = test: Induction of apoptosis in human A549 cells assessed as necrotic cells at 10 uM incubated for 48 hrs by annexin V FITC and propidium iodide based flow cytometry (reference value: 0.02 %); format: functional; method in brief: as §2
A549 [13] = test: Induction of apoptosis in human A549 cells assessed as viable cells at 5 uM incubated for 48 hrs by annexin V FITC and propidium iodide based flow cytometry (reference value: 94.7 %); format: functional; conditions: A549, 48 h, read-out: Activity; method in brief: as §2
K562 = test: Antiproliferative activity against human K562 cells assessed as reduction in cell viability incubated for 48 hrs by MTT assay; format: functional, cell-based; conditions: K562, 48 h
Method in brief: (§3)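 Cells grown in RPMI1640 with 10% FBS at 37°C, 5% CO2; seeded at 4000-5000 cells/well for 8 h, then exposed to a range of compound concentrations for 48 h. MTT added for 4 h, formazan dissolved in DMSO, absorbance at 570 nm; IC50 calculated from inhibition ratios.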

A549 [14] = test: Induction of apoptosis in human A549 cells assessed as viable cells at 10 uM incubated for 48 hrs by annexin V FITC and propidium iodide based flow cytometry (reference value: 94.7 %); format: functional; conditions: A549, 48 h, read-out: Activity; method in brief: as §2
HUVEC [15] = test: Cytotoxicity against HUVEC assessed as reduction in cell viability incubated for 48 hrs by MTT assay; format: cell-based; conditions: Homo sapiens; method in brief: as §3
A549 [16] = test: Induction of apoptosis in human A549 cells assessed as late apoptotic cells at 10 uM incubated for 48 hrs by annexin V FITC and propidium iodide based flow cytometry (reference value: 3.11 %); format: functional; method in brief: as §2
HL-60 = test: Antiproliferative activity against human HL60 cells assessed as reduction in cell viability incubated for 48 hrs by MTT assay; format: functional, cell-based; conditions: HL-60, 48 h; method in brief: as §3
A549 [17] = test: Inhibition of cell migration in human A549 cells at 1 to 10 uM incubated for 24 hrs by crystal violet staining based transwell migration assay; format: functional
Method in brief: (§4)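 A549 cells pretreated 24 h with compound (1, 5, 10 µM), harvested into serum-free RPMI1640; 30,000 cells placed in upper transwell chamber, lower chamber RPMI1640 + 10% FBS as chemoattractant. Migration 24 h at 37°C, 5% CO2; cells fixed MeOH/acetic acid (3:1), upper side wiped, underside stained 0.1% crystal violet and counted. Three repeats, mean ± SEM.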

A549 [18] = test: Induction of apoptosis in human A549 cells assessed as late apoptotic cells at 1 uM incubated for 48 hrs by annexin V FITC and propidium iodide based flow cytometry (reference value: 3.11 %); format: functional; method in brief: as §2
KG-1 = test: Antiproliferative activity against human KG1 cells assessed as reduction in cell viability incubated for 48 hrs by MTT assay; format: functional, cell-based; conditions: KG-1, 48 h; method in brief: as §3
A549 [19] = test: Antiproliferative activity against human A549 cells assessed as reduction in cell viability incubated for 48 hrs by MTT assay; format: functional, cell-based; conditions: A549, 48 h; method in brief: as §3
A549 [20] = test: Induction of apoptosis in human A549 cells assessed as necrotic cells at 5 uM incubated for 48 hrs by annexin V FITC and propidium iodide based flow cytometry (reference value: 0.02 %); format: functional; method in brief: as §2
HUVEC [21] = test: Antiangiogenic activity in HUVEC assessed as inhibition of tuber formation at 10 uM incubated for 24 hrs by matrigel-based inverted microscopy; format: functional, cell-based; conditions: Homo sapiens
Method in brief: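 HUVEC treated with compound for 24 h in serum-free RPMI1640, harvested and layered onto undiluted matrigel polymerized 2 h at 37°C; after 6 h cell organization examined by inverted microscope, with mesh number counted as the angiogenesis read-out. Tested at 10 µM.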

A549 [22] = test: Down regulation of MMP9 expression in human A549 cells incubated for 24 hrs by Western blot analysis; format: functional, cell-based
Method in brief: (§5)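 A549 cells treated 24 h at 1, 5 and 10 µM; lysates run on SDS-PAGE, transferred to PVDF, blocked in 10% dry milk/TBST, probed with rabbit anti-MMP-2, anti-MMP-9 or anti-GAPDH, then secondary antibodies and imaged.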

[23] = biological target: T1, Matrix metalloproteinase-9; test: Inhibition of MMP9 in human A549 cells assessed as decrease in gelatin digestion incubated for 24 hrs by coomassie brilliant blue staining-based zymographic assay; format: cell-based
Method in brief: (§6)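 A549 cells treated 24 h at 1, 5, 10 µM; culture supernatants electrophoresed on gelatin-containing SDS-PAGE, gels washed three times in 0.25% triton, then incubated 48 h at 37°C in 50 mM Tris-HCl pH 7.5 with 0.15 M NaCl, 5 mM CaCl2, 0.05% NaN3 to reveal gelatinolytic activity.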

A549 [24] = test: Down regulation of MMP2 expression in human A549 cells incubated for 24 hrs by Western blot analysis; format: functional, cell-based; method in brief: as §5
A549 [25] = test: Induction of apoptosis in human A549 cells assessed as late apoptotic cells at 5 uM incubated for 48 hrs by annexin V FITC and propidium iodide based flow cytometry (reference value: 3.11 %); format: functional; method in brief: as §2
MCF7 = test: Antiproliferative activity against human MCF7 cells assessed as reduction in cell viability incubated for 48 hrs by MTT assay; format: functional, cell-based; conditions: MCF7, 48 h; method in brief: as §3
A549 [26] = test: Induction of apoptosis in human A549 cells assessed as necrotic cells at 1 uM incubated for 48 hrs by annexin V FITC and propidium iodide based flow cytometry (reference value: 0.02 %); format: functional; method in brief: as §2
PC-3 = test: Antiproliferative activity against human PC3 cells assessed as reduction in cell viability incubated for 48 hrs by MTT assay; format: functional, cell-based; conditions: PC-3, 48 h; method in brief: as §3
[27] = biological target: T2, 72 kDa type IV collagenase; test: Inhibition of MMP2 in human A549 cells assessed as decrease in gelatin digestion incubated for 24 hrs by coomassie brilliant blue staining-based zymographic assay; format: cell-based; method in brief: as §6
Target sequence in this assay (P08253 110-660 limits assumed): as the sequence (P08253 110-660 limits assumed) above

A549 [28] = test: Induction of apoptosis in human A549 cells assessed as early apoptotic cells at 10 uM incubated for 48 hrs by annexin V FITC and propidium iodide based flow cytometry (reference value: 2.15 %); format: functional; method in brief: as §2
A549 [29] = test: Inhibition of cell migration in human A549 cells incubated for 24 hrs by crystal violet staining based transwell migration assay; format: functional; method in brief: as §4

CN(CCCCC(=O)Nc1ccc(O)c2ncccc12)c1ccccc1
inhibition [1]: 35%
inhibition [2]: 22.2%
inhibition [3]: 15%
Ratio IC50 [4]: > 7
inhibition [5]: 57.5%
IC50 [6]: > 10 µM
IC50 [7]: 7.5 µM

CN(CCCCCC(=O)Nc1ccc(O)c2ncccc12)c1ccccc1
inhibition [1]: 26%
inhibition [2]: 35.3%
inhibition [3]: 22%
Ratio IC50 [4]: > 7
inhibition [5]: 59.5%
IC50 [6]: > 10 µM
IC50 [7]: 6.2 µM

Cc1[nH]c2ccccc2c1CCNC(=O)CCCNCc1cc(Cl)c2cccnc2c1O
inhibition (A549 [8]): Dose-dependent effect
Activity (A549 [9]): 16%
viability at 1 µM (A549 [10]): 74.9%
Activity (A549 [11]): 29.4%
inhibition [2]: 100%
Activity (A549 [12]): 0.46%
viability at 5 µM (A549 [13]): 64.4%
IC50 (K562): 1.8 µM
viability at 10 µM (A549 [14]): 62.5%
IC50 (HUVEC [15]): > 50 µM
Activity (A549 [16]): 4.97%
IC50 (HL-60): 4 µM
inhibition (A549 [17]): Active
Activity (A549 [18]): 9.15%
IC50 (KG-1): 0.69 µM
IC50 (A549 [19]): 6.4 µM
Activity (A549 [20]): 0.027%
inhibition (HUVEC [21]): Active
Activity (A549 [22]): Dose-dependent effect
inhibition [23]: Dose-dependent effect
Activity (A549 [24]): Dose-dependent effect
inhibition [5]: 68.8%
Activity (A549 [25]): 6.17%
IC50 (MCF7): 7.8 µM
Activity (A549 [26]): 0%
IC50 (PC-3): 22 µM
inhibition [27]: Dose-dependent effect
IC50 [6]: 1.3 µM
Activity (A549 [28]): 32.5%
IC50 [7]: 0.81 µM

O=C(CCCCCNCc1cc(Cl)c2cccnc2c1O)Nc1ccccc1
inhibition (A549 [8]): Dose-dependent effect
Activity (A549 [9]): 16.4%
viability at 1 µM (A549 [10]): 75.8%
Activity (A549 [11]): 17.1%
inhibition [2]: 100%
Activity (A549 [12]): 0.14%
viability at 5 µM (A549 [13]): 73.1%
IC50 (K562): 2.3 µM
viability at 10 µM (A549 [14]): 72.3%
IC50 (HUVEC [15]): > 50 µM
Activity (A549 [16]): 6.54%
IC50 (HL-60): 1.8 µM
Activity (A549 [18]): 7.81%
IC50 (KG-1): 2.3 µM
IC50 (A549 [19]): 11 µM
Activity (A549 [20]): 0.029%
inhibition (HUVEC [21]): Active
Activity (A549 [22]): Dose-dependent effect
inhibition [23]: Dose-dependent effect
Activity (A549 [24]): Dose-dependent effect
inhibition [5]: 100%
Activity (A549 [25]): 9.75%
IC50 (MCF7): 4.6 µM
Activity (A549 [26]): 0.031%
inhibition (A549 [29]): Dose-dependent effect
IC50 (PC-3): 8.3 µM
inhibition [27]: Dose-dependent effect
IC50 [6]: 0.66 µM
Activity (A549 [28]): 21%
IC50 [7]: 0.7 µM

O=S(=O)(Nc1ccc(O)c2ncccc12)c1ccc(F)cc1
Activity (A549 [9]): 14.4%
viability at 1 µM (A549 [10]): 79.5%
Activity (A549 [11]): 19.8%
Activity (A549 [12]): 0.11%
viability at 5 µM (A549 [13]): 74.6%
IC50 (K562): 3.6 µM
viability at 10 µM (A549 [14]): 73.1%
IC50 (HUVEC [15]): > 50 µM
Activity (A549 [16]): 6.57%
IC50 (HL-60): 4.6 µM
inhibition (A549 [17]): Active
Activity (A549 [18]): 6.11%
IC50 (KG-1): 4.6 µM
IC50 (A549 [19]): 51 µM
Activity (A549 [20]): 0.017%
inhibition (HUVEC [21]): Active
Activity (A549 [25]): 5.49%
IC50 (MCF7): 42 µM
Activity (A549 [26]): 0.032%
IC50 (PC-3): 18 µM
IC50 [6]: 11 µM
Activity (A549 [28]): 20.2%
IC50 [7]: 8.8 µM
